In brackets after ≈: the same amount, converted by molar mass.
Experiments:
[1] = system: Botrytis cinerea; experiment: Antifungal activity against Botryotinia fuckeliana KACC 40573 assessed as inhibition of radial growth at 0.2 mg/disk incubated for 4 to 6 days by disk diffusion method; type: functional
Outline: (§1)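 Disk diffusion on PDA in 9 cm dishes. Sample in DMSO at 40 mg/mL; paper disks loaded with 5 or 15 μL, dried, and set equidistantly. A 6 mm agar plug of the pathogen was placed upside down in the centre. Plates were incubated at 25 C for 4-6 days, until solvent-control growth reached the edge. % inhibition = radial growth versus control; triplicate plates; mean ± SD of three experiments.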

[2] = system: Sclerotinia sclerotiorum; experiment: Antifungal activity against Sclerotinia sclerotiorum KACC 41065 measured 2 to 4 days post dose by two-fold dilution method; type: functional
Outline: (§2)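 Two-fold dilution MIC in potato dextrose broth tubes. The DMSO-dissolved sample was serially diluted to final 10, 25, 50, 100, 250, 500 and 750 μg/mL, then inoculated with 10 μL spore suspension (1 × 10^8 spores/mL, from 10-day cultures). Tubes were incubated 2-4 days at 28 C; the control tube held spores only. MIC was the lowest concentration with no visible growth.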

[3] = system: Botrytis cinerea; experiment: Inhibition of spore germination of Botryotinia fuckeliana KACC 40573; type: functional, organism-based
Outline: (§3)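 Glyceollins were tested at 10, 25, 50, 100, 250 and 500 μg/mL against a 1% DMSO control, with spore suspension at 1.0 × 10^8 spores/mL. 100 μL aliquots went on glass slides in triplicate and were kept in a moist chamber at 25 C for 24 h. Slides were fixed in lactophenol-cotton blue, about 200 spores were counted for germ tubes, and germination was expressed relative to control.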

[4] = system: Phytophthora capsici; experiment: Inhibition of spore germination of Phytophthora capsici KACC 40157 at 100 ug/mL measured 3 hr post dose; type: functional; conditions: KACC 40157, 3 h
[5] = system: Fusarium oxysporum; experiment: Antifungal activity against Fusarium oxysporum KACC 41083 assessed as inhibition of radial growth at 0.6 mg/disk incubated for 4 to 6 days by disk diffusion method; type: functional; outline: as §1
[6] = system: Fusarium oxysporum; experiment: Antifungal activity against Fusarium oxysporum KACC 41083 measured 2 to 4 days post dose by two-fold dilution method; type: functional; outline: as §2
[7] = system: Botrytis cinerea; experiment: Antifungal activity against Botryotinia fuckeliana KACC 40573 assessed as inhibition of radial growth at 0.6 mg/disk incubated for 4 to 6 days by disk diffusion method; type: functional; outline: as §1
[8] = system: Phytophthora capsici; experiment: Antifungal activity against Phytophthora capsici KACC 40157 measured 2 to 4 days post dose by two fold dilution method; type: functional; outline: as §2
[9] = system: Fusarium oxysporum; experiment: Inhibition of spore germination of Fusarium oxysporum KACC 41083 at 100 to 500 ug/mL; type: functional; outline: as §3
[10] = system: Sclerotinia sclerotiorum; experiment: Antifungal activity against Sclerotinia sclerotiorum KACC 41065 assessed as inhibition of radial growth at 0.6 mg/disk incubated for 4 to 6 days by disk diffusion method; type: functional; outline: as §1
[11] = system: Botrytis cinerea; experiment: Inhibition of spore germination of Botryotinia fuckeliana KACC 40573 at 100 to 500 ug/mL; type: functional; outline: as §3
[12] = system: Phytophthora capsici; experiment: Inhibition of spore germination of Phytophthora capsici KACC 40157; type: functional, organism-based; outline: as §3
[13] = system: Sclerotinia sclerotiorum; experiment: Inhibition of spore germination of Sclerotinia sclerotiorum KACC 41065; type: functional, organism-based; outline: as §3
[14] = system: Fusarium oxysporum; experiment: Antifungal activity against Fusarium oxysporum KACC 41083 assessed as inhibition of radial growth at 0.2 mg/disk incubated for 4 to 6 days by disk diffusion method; type: functional; outline: as §1
[15] = system: Phytophthora capsici; experiment: Antifungal activity against Phytophthora capsici KACC 40157 assessed as inhibition of radial growth at 0.6 mg/disk incubated for 4 to 6 days by disk diffusion method; type: functional; outline: as §1
[16] = system: Phytophthora capsici; experiment: Inhibition of spore germination of Phytophthora capsici KACC 40157 at 25 ug/mL measured 4 hr post dose; type: functional; conditions: KACC 40157, 4 h
[17] = system: Phytophthora capsici; experiment: Inhibition of spore germination of Phytophthora capsici KACC 40157 at 100 ug/mL; type: functional
[18] = system: Phytophthora capsici; experiment: Inhibition of spore germination of Phytophthora capsici KACC 40157 at 250 ug/mL; type: functional; outline: as §3
[19] = system: Sclerotinia sclerotiorum; experiment: Antifungal activity against Sclerotinia sclerotiorum KACC 41065 assessed as inhibition of radial growth at 0.2 mg/disk incubated for 4 to 6 days by disk diffusion method; type: functional; outline: as §1
[20] = system: Botrytis cinerea; experiment: Antifungal activity against Botryotinia fuckeliana KACC 40573 measured 2 to 4 days post dose by two fold dilution method; type: functional; outline: as §2
[21] = system: Fusarium oxysporum; experiment: Inhibition of spore germination of Fusarium oxysporum KACC 41083; type: functional, organism-based; outline: as §3
[22] = system: Phytophthora capsici; experiment: Antifungal activity against Phytophthora capsici KACC 40157 assessed as inhibition of radial growth at 0.2 mg/disk incubated for 4 to 6 days by disk diffusion method; type: functional; outline: as §1
[23] = system: Phytophthora capsici; experiment: Inhibition of spore germination of Phytophthora capsici KACC 40157 at 25 to 100 ug/mL; type: functional, organism-based; conditions: TDE = time-dependent effect
[24] = system: Sclerotinia sclerotiorum; experiment: Inhibition of spore germination of Sclerotinia sclerotiorum KACC 41065 at 500 ug/mL; type: functional; outline: as §3
[25] = system: Phytophthora capsici; experiment: Inhibition of spore germination of Phytophthora capsici KACC 40157 at 100 ug/mL measured 2 hr post dose; type: functional; conditions: KACC 40157, 2 h

SMILES	inhibition (INH) [1]	MIC [2]	inhibition [3]	inhibition at 100 µg/mL [4]	inhibition (INH) [5]	MIC [6]	inhibition (INH) [7]	MIC [8]	inhibition (INH) [9]	inhibition (INH) [10]	inhibition (INH) [11]	inhibition [12]	inhibition [13]	inhibition (INH) [14]	inhibition (INH) [15]	inhibition at 25 µg/mL [16]	inhibition at 100 µg/mL [17]	inhibition at 250 µg/mL [18]	inhibition (INH) [19]	MIC [20]	also measured
C=C(C)[C@@H]1Cc2cc3c(cc2O1)OC[C@@]1(O)c2ccc(O)cc2O[C@@H]31 [GLYCEOLLIN III]	10.9%	50 µg/mL (≈ 148 µM)	Dose-dependent effect	100%	40.1%	250 µg/mL (≈ 739 µM)	22.1%	25 µg/mL (≈ 73.9 µM)	40%	61%	40%	Dose-dependent effect	Dose-dependent effect	27.4%	40.5%	50%	100%	100%	48.2%	750 µg/mL (≈ 2220 µM)	inhibition [21]: Dose-dependent effect; inhibition (INH) [22]: 37.5%; inhibition [23]: tde; inhibition at 500 µg/mL [24]: 100%; inhibition at 100 µg/mL [25]: 95%
CC1(C)C=Cc2cc3c(cc2O1)OC[C@@]1(O)c2ccc(O)cc2O[C@@H]31 [GLYCEOLLIN II]	10.9%	50 µg/mL (≈ 148 µM)	Dose-dependent effect	100%	40.1%	250 µg/mL (≈ 739 µM)	22.1%	25 µg/mL (≈ 73.9 µM)	40%	61%	40%	Dose-dependent effect	Dose-dependent effect	27.4%	40.5%	50%	100%	100%	48.2%	750 µg/mL (≈ 2220 µM)	inhibition [21]: Dose-dependent effect; inhibition (INH) [22]: 37.5%; inhibition [23]: tde; inhibition at 500 µg/mL [24]: 100%; inhibition at 100 µg/mL [25]: 95%
CC1(C)C=Cc2c(ccc3c2OC[C@@]2(O)c4ccc(O)cc4O[C@@H]32)O1 [GLYCEOLLIN I]	10.9%	50 µg/mL (≈ 148 µM)	Dose-dependent effect	100%	40.1%	250 µg/mL (≈ 739 µM)	22.1%	25 µg/mL (≈ 73.9 µM)	40%	61%	40%	Dose-dependent effect	Dose-dependent effect	27.4%	40.5%	50%	100%	100%	48.2%	750 µg/mL (≈ 2220 µM)	inhibition [21]: Dose-dependent effect; inhibition (INH) [22]: 37.5%; inhibition [23]: tde; inhibition at 500 µg/mL [24]: 100%; inhibition at 100 µg/mL [25]: 95%

From ChEMBL document CHEMBL3044867, “Antifungal activity of glyceollins isolated from soybean elicited with Aspergillus sojae” (2010)
